From ChEMBL document CHEMBL5303300, “EUbOPEN Chemogenomics Library - Multiplex” (2023)
Several values for one entry are separate records, joined by “and”; a condition that tells them apart may be missing. Equal values may be shown once.

Columns and labels:
Format in all cases: toxicity, cell-based
[1] = tested on: U2OS; assay: Multiplex assay against U2OS; conditions: human, number of replicates 2
Method in brief: (§1)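 With compound added, live cells were imaged on a CQ1 microscope at 37°C and 5% CO2; staining with Hoechst33342, BioTracker Green Microtubule Cytoskeleton Dye, MitoTracker Red and Annexin V Alexa Fluor 680 had been done at seeding. The CellPathfinder machine-learning gating scheme split cells into Hoechst high-intensity objects or normal cells, normal cells into healthy, pyknosed or fragmented nuclei, and pyknosed cells into mitotic or apoptotic. The tubulin, mitochondrial-mass and membrane-permeability phenotypes are per cents of healthy-nucleus cells.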

[2] = tested on: Fibroblast; assay: Multiplex assay against human fibroblast; conditions: number of replicates 2; method in brief: as §1
[3] = tested on: HEK-293T; assay: Multiplex assay against HEK293T; conditions: human, number of replicates 2; method in brief: as §1
[4] = 12 h, 1 µM, compound concentration 1 uM
[5] = 12 h, 10 µM, compound concentration 10 uM
[6] = 24 h, 1 µM, compound concentration 1 uM
[7] = 24 h, 10 µM, compound concentration 10 uM
[8] = 48 h, 1 µM, compound concentration 1 uM
[9] = 48 h, 10 µM, compound concentration 10 uM

## CN1CCc2cc(Cl)c(O)cc2[C@@H](c2ccccc2)C1.Cl
[1]; [4]
  Population Apoptotic (%): 100% and 36%
  Population Healthy Nuclei (%): 58% and 86%
  Population Hoechst High Intensity Objects (%): 0%
  Population Membrane Permeable-Phenotype (%): 0%
  Population Mitochondria Different-Phenotype (%): 0%
  Population Normal (%): 100%
  Population Pyknosed Nuclei (%): 12% and 7%
  Population Tubulin-Different-Phenotype (%): 78% and 88%
[1]; [5]
  Population Apoptotic (%): 50% and 29%
  Population Fragmented Nuclei (%): 3% and 4%
  Population Healthy Nuclei (%): 75% and 85%
  Population Hoechst High Intensity Objects (%): 0%
  Population Membrane Permeable-Phenotype (%): 0% and 2%
  Population Mitochondria Different-Phenotype (%): 0%
  Population Mitotic Cells (%): 50% and 70%
  Population Normal (%): 100% and 99%
  Population Pyknosed Nuclei (%): 21% and 9%
  Population Tubulin-Different-Phenotype (%): 55% and 80%
[1]; [6]
  Population Apoptotic (%): 28% and 33%
  Population Healthy Nuclei (%): 56% and 87%
  Population Hoechst High Intensity Objects (%): 0%
  Population Membrane Permeable-Phenotype (%): 0% and 1%
  Population Mitochondria Different-Phenotype (%): 0%
  Population Mitotic Cells (%): 71% and 66%
  Population Normal (%): 100%
  Population Pyknosed Nuclei (%): 15% and 7%
  Population Tubulin-Different-Phenotype (%): 88% and 92%
[1]; [7]
  Population Apoptotic (%): 50% and 58%
  Population Fragmented Nuclei (%): 5% and 3%
  Population Healthy Nuclei (%): 85% and 87%
  Population Hoechst High Intensity Objects (%): 0%
  Population Membrane Permeable-Phenotype (%): 1%
  Population Mitochondria Different-Phenotype (%): 0%
  Population Mitotic Cells (%): 50% and 41%
  Population Normal (%): 100% and 99%
  Population Pyknosed Nuclei (%): 10% and 8%
  Population Tubulin-Different-Phenotype (%): 75% and 81%
[1]; [8]
  Population Apoptotic (%): 54% and 50%
  Population Fragmented Nuclei (%): 8% and 3%
  Population Healthy Nuclei (%): 73% and 92%
  Population Hoechst High Intensity Objects (%): 1% and 0%
  Population Membrane Permeable-Phenotype (%): 2% and 1%
  Population Mitochondria Different-Phenotype (%): 2% and 0%
  Population Mitotic Cells (%): 45% and 50%
  Population Normal (%): 98% and 100%
  Population Tubulin-Different-Phenotype (%): 80% and 90%
[1]; [9]
  Population Apoptotic (%): 50% and 53%
  Population Fragmented Nuclei (%): 11% and 3%
  Population Healthy Nuclei (%): 79% and 88%
  Population Hoechst High Intensity Objects (%): 0%
  Population Membrane Permeable-Phenotype (%): 0% and 2%
  Population Mitochondria Different-Phenotype (%): 1% and 0%
  Population Mitotic Cells (%): 50% and 46%
  Population Normal (%): 100%
  Population Pyknosed Nuclei (%): 9% and 7%
  Population Tubulin-Different-Phenotype (%): 87%
[2]; [4]
  Population Apoptotic (%): 46% and 55%
  Population Fragmented Nuclei (%): 10% and 17%
  Population Healthy Nuclei (%): 63%
  Population Hoechst High Intensity Objects (%): 1% and 0%
  Population Membrane Permeable-Phenotype (%): 10% and 6%
  Population Mitochondria Different-Phenotype (%): 1% and 4%
  Population Mitotic Cells (%): 53% and 44%
  Population Normal (%): 98% and 99%
  Population Pyknosed Nuclei (%): 26% and 18%
  Population Tubulin-Different-Phenotype (%): 15% and 14%
  Total Cell Count: 175 and 235
[2]; [5]
  Population Apoptotic (%): 43% and 53%
  Population Fragmented Nuclei (%): 11% and 17%
  Population Healthy Nuclei (%): 71% and 78%
  Population Hoechst High Intensity Objects (%): 0%
  Population Membrane Permeable-Phenotype (%): 4% and 3%
  Population Mitochondria Different-Phenotype (%): 3% and 4%
  Population Mitotic Cells (%): 56% and 46%
  Population Normal (%): 100%
  Population Tubulin-Different-Phenotype (%): 21% and 12%
  Total Cell Count: 244 and 283
[2]; [6]
  Population Apoptotic (%): 52% and 62%
  Population Fragmented Nuclei (%): 6% and 18%
  Population Healthy Nuclei (%): 69% and 67%
  Population Hoechst High Intensity Objects (%): 1% and 0%
  Population Membrane Permeable-Phenotype (%): 12% and 7%
  Population Mitochondria Different-Phenotype (%): 0% and 1%
  Population Mitotic Cells (%): 47% and 37%
  Population Normal (%): 98% and 100%
  Population Pyknosed Nuclei (%): 23% and 14%
  Population Tubulin-Different-Phenotype (%): 20% and 11%
  Total Cell Count: 161 and 242
[2]; [7]
  Population Apoptotic (%): 65% and 83%
  Population Fragmented Nuclei (%): 16% and 21%
  Population Healthy Nuclei (%): 76%
  Population Hoechst High Intensity Objects (%): 0%
  Population Membrane Permeable-Phenotype (%): 3% and 2%
  Population Mitochondria Different-Phenotype (%): 2% and 0%
  Population Mitotic Cells (%): 35% and 16%
  Population Normal (%): 100%
  Population Pyknosed Nuclei (%): 7% and 2%
  Population Tubulin-Different-Phenotype (%): 20% and 10%
  Total Cell Count: 265 and 295
[2]; [8]
  Population Apoptotic (%): 53% and 75%
  Population Fragmented Nuclei (%): 9% and 18%
  Population Healthy Nuclei (%): 72% and 73%
  Population Hoechst High Intensity Objects (%): 0%
  Population Membrane Permeable-Phenotype (%): 8% and 4%
  Population Mitochondria Different-Phenotype (%): 1% and 2%
  Population Mitotic Cells (%): 46% and 25%
  Population Normal (%): 100% and 99%
  Population Pyknosed Nuclei (%): 18% and 8%
  Population Tubulin-Different-Phenotype (%): 11% and 7%
  Total Cell Count: 175 and 251
[2]; [9]
  Population Apoptotic (%): 76% and 100%
  Population Fragmented Nuclei (%): 21% and 26%
  Population Healthy Nuclei (%): 73% and 72%
  Population Hoechst High Intensity Objects (%): 0%
  Population Membrane Permeable-Phenotype (%): 4% and 1%
  Population Mitochondria Different-Phenotype (%): 0%
  Population Mitotic Cells (%): 23% and 0%
  Population Normal (%): 100%
  Population Pyknosed Nuclei (%): 4% and 0%
  Population Tubulin-Different-Phenotype (%): 12% and 3%
  Total Cell Count: 292 and 324
[3]; [4]
  Population Apoptotic (%): 48% and 46%
  Population Fragmented Nuclei (%): 3% and 4%
  Population Healthy Nuclei (%): 84% and 85%
  Population Hoechst High Intensity Objects (%): 7% and 5%
  Population Membrane Permeable-Phenotype (%): 5% and 3%
  Population Mitochondria Different-Phenotype (%): 23% and 12%
  Population Mitotic Cells (%): 51% and 53%
  Population Normal (%): 92% and 94%
  Population Pyknosed Nuclei (%): 12% and 10%
  Population Tubulin-Different-Phenotype (%): 50% and 47%
  Total Cell Count: 505 and 645
[3]; [5]
  Population Apoptotic (%): 40% and 55%
  Population Fragmented Nuclei (%): 4%
  Population Healthy Nuclei (%): 87% and 85%
  Population Hoechst High Intensity Objects (%): 6% and 8%
  Population Membrane Permeable-Phenotype (%): 3% and 4%
  Population Mitochondria Different-Phenotype (%): 11%
  Population Mitotic Cells (%): 59% and 45%
  Population Normal (%): 93% and 91%
  Population Pyknosed Nuclei (%): 8% and 9%
  Population Tubulin-Different-Phenotype (%): 54% and 52%
  Total Cell Count: 819 and 669
[3]; [6]
  Population Apoptotic (%): 47% and 31%
  Population Fragmented Nuclei (%): 6% and 5%
  Population Healthy Nuclei (%): 83% and 88%
  Population Hoechst High Intensity Objects (%): 7%
  Population Membrane Permeable-Phenotype (%): 1% and 3%
  Population Mitochondria Different-Phenotype (%): 8% and 3%
  Population Mitotic Cells (%): 52% and 68%
  Population Normal (%): 92%
  Population Pyknosed Nuclei (%): 9% and 6%
  Population Tubulin-Different-Phenotype (%): 25% and 24%
  Total Cell Count: 778 and 975
[3]; [7]
  Population Apoptotic (%): 38% and 37%
  Population Fragmented Nuclei (%): 7% and 8%
  Population Healthy Nuclei (%): 88% and 87%
  Population Hoechst High Intensity Objects (%): 8% and 7%
  Population Membrane Permeable-Phenotype (%): 5% and 4%
  Population Mitochondria Different-Phenotype (%): 3%
  Population Mitotic Cells (%): 61% and 62%
  Population Normal (%): 91% and 92%
  Population Pyknosed Nuclei (%): 4%
  Population Tubulin-Different-Phenotype (%): 35% and 38%
  Total Cell Count: 1332 and 988
[3]; [8]
  Population Apoptotic (%): 10% and 5%
  Population Fragmented Nuclei (%): 10% and 11%
  Population Healthy Nuclei (%): 85% and 84%
  Population Hoechst High Intensity Objects (%): 8% and 9%
  Population Membrane Permeable-Phenotype (%): 3% and 6%
  Population Mitochondria Different-Phenotype (%): 1% and 0%
  Population Mitotic Cells (%): 89% and 94%
  Population Normal (%): 91% and 90%
  Population Pyknosed Nuclei (%): 3%
  Population Tubulin-Different-Phenotype (%): 10% and 14%
  Total Cell Count: 1964 and 2487
[3]; [9]
  Population Apoptotic (%): 6% and 16%
  Population Fragmented Nuclei (%): 22% and 20%
  Population Healthy Nuclei (%): 75% and 77%
  Population Hoechst High Intensity Objects (%): 9% and 10%
  Population Membrane Permeable-Phenotype (%): 10%
  Population Mitochondria Different-Phenotype (%): 0%
  Population Mitotic Cells (%): 93% and 83%
  Population Normal (%): 90% and 89%
  Population Pyknosed Nuclei (%): 2%
  Population Tubulin-Different-Phenotype (%): 20% and 21%
  Total Cell Count: 3504 and 2430
